# Data: ChEMBL document CHEMBL3124858, “Drug design targeting protein-protein interactions (PPIs) using multiple ligand simultaneous docking (MLSD) and drug repositioning: discovery of raloxifene and bazedoxifene as novel inhibitors of IL-6/GP130 interface” (J Med Chem, 2014)
# Active and inactive are the calls of the source. The calls are words filed in the database; no cut-off is given here.
# Columns and labels:
# [1] = Cytotoxicity against human MIAPaCa2 cells assessed as cell viability; assay type: functional, cell-based; settings: MIA PaCa-2
# [2] = Cytotoxicity against ER-negative human SUM159 cells assessed as cell viability after 72 hrs by MTT assay in presence of IL-6; assay type: functional, cell-based; settings: SUM-159-PT
# Summary of the method: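 SUM159 (ER negative) seeded at 3,000 cells/well, given […] compound in triplicate with 10% FBS. Incubated 72 h at 37 °C, then MTT read-out, absorbance at 595 nm. IC50 from curve fitting.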
# PANC-1 = assay: Inhibition of IFN-gamma receptor/GP130 interaction in human PANC-1 cells assessed as inhibition of IFN-gamma-induced STAT1 phosphorylation at Y701 at 25 uM […] measured after 24 hrs by Western blot analysis; assay type: cell-based
# Summary of the method: (§1)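 PANC-1 cells (GP130+, ER−) in DMEM/10% FBS, stimulated with 50 ng/ml IL-6 or IFN-γ for 30 min before compound (10-50µM range), then 24 h at 60-80% confluence with 10% FBS. Whole-cell extracts made in RIPA with protease inhibitors. Blotted for pSTAT3 (Tyr705), STAT3, pSTAT1 (Tyr701), STAT1 and GAPDH, with chemiluminescent detection.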
# [3] = biological target: LIFR/GP130 (Homo sapiens) (UniProt P40189+P42702); assay: Inhibition of LIFR/GP130 interaction in human PANC-1 cells assessed as inhibition of LIF-induced STAT3 phosphorylation at Y705 at 25 uM after 24 hrs by Western blot analysis; assay type: cell-based
# [4] = biological target: T1, IL6Ralpha/GP130 (Homo sapiens) (UniProt P08887+P40189); assay: Inhibition of IL-6Ralpha/GP130 interaction in ER-negative human SUM159 cells overexpressing IL-6 assessed as inhibition of constitutive STAT3 phosphorylation at Y705 at 15 to 50 uM after 24 hrs by Western blot analysis; assay type: cell-based
# Summary of the method: (§2)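 Constitutive STAT3 activity in SUM159 (ER negative) cells grown in DMEM/10% FBS. Compound (10-50µM) or DMSO added at 60-80% confluence with 10% FBS for 24 h. RIPA whole-cell lysates run on SDS-PAGE and immunoblotted overnight at 4 °C for pSTAT3 (Tyr705), STAT3 and GAPDH. Detection by chemiluminescence.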
# [5] = biological target: T2, Interleukin-6 receptor subunit beta (Homo sapiens, UniProt P40189); assay: Binding affinity to GP130 (unknown origin) by surface plasmon resonance analysis
# T2 sequence (P40189 whole entry): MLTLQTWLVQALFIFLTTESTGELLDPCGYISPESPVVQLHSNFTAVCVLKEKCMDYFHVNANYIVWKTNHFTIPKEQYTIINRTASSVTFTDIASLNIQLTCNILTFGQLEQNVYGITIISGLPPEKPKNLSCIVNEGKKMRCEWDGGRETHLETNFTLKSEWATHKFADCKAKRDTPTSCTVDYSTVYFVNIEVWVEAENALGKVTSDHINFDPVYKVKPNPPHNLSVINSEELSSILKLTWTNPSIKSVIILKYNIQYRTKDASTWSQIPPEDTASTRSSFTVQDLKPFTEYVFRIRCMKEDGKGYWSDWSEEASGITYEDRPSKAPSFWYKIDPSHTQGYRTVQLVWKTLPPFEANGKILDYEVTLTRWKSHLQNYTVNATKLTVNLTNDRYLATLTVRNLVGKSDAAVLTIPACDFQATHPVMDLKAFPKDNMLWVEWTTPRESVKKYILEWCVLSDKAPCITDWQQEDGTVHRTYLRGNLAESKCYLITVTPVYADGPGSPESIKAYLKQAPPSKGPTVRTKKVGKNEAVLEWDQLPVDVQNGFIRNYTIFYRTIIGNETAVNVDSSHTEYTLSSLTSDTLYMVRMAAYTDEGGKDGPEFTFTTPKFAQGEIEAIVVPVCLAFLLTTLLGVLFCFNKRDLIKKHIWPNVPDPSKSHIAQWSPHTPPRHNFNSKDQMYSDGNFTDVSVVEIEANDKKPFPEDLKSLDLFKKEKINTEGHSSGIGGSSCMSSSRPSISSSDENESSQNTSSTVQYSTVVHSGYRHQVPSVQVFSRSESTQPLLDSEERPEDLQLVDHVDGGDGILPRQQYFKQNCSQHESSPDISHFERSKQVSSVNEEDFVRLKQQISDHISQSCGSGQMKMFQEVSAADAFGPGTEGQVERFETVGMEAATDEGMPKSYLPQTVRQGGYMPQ
# [6] = biological target: T1, IL6Ralpha/GP130 (Homo sapiens); assay: Inhibition of IL-6Ralpha/GP130 interaction in ER-negative human SUM159 cells overexpressing IL-6 assessed as inhibition of constitutive STAT3 phosphorylation at Y705 at 10 to 30 uM after 24 hrs by Western blot analysis; assay type: cell-based; summary of the method: as §2
# [7] = biological target: T1, IL6Ralpha/GP130 (Homo sapiens); assay: Inhibition of IL-6Ralpha/GP130 interaction in human PANC-1 cells assessed as inhibition of IL-6-induced STAT3 phosphorylation at Y705 at 25 uM […] measured after 24 hrs by Western blot analysis; assay type: cell-based; summary of the method: as §1
# T1 sequence (P08887 whole entry, looked up, one chain of several): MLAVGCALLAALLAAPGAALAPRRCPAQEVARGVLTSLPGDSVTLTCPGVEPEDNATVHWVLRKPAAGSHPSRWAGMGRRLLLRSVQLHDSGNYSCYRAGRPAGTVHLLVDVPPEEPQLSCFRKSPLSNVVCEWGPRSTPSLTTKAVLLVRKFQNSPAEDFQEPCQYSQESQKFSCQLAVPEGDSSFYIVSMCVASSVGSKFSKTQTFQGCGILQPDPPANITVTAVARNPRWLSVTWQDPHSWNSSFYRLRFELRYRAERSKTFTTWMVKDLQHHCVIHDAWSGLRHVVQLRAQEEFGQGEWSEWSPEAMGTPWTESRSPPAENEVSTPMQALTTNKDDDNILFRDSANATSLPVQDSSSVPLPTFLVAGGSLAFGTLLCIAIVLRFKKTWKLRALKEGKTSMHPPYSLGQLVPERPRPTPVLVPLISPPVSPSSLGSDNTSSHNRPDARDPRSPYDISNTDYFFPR
# Sequence of LIFR/GP130 (Homo sapiens) (P42702 whole entry, looked up, one chain of several): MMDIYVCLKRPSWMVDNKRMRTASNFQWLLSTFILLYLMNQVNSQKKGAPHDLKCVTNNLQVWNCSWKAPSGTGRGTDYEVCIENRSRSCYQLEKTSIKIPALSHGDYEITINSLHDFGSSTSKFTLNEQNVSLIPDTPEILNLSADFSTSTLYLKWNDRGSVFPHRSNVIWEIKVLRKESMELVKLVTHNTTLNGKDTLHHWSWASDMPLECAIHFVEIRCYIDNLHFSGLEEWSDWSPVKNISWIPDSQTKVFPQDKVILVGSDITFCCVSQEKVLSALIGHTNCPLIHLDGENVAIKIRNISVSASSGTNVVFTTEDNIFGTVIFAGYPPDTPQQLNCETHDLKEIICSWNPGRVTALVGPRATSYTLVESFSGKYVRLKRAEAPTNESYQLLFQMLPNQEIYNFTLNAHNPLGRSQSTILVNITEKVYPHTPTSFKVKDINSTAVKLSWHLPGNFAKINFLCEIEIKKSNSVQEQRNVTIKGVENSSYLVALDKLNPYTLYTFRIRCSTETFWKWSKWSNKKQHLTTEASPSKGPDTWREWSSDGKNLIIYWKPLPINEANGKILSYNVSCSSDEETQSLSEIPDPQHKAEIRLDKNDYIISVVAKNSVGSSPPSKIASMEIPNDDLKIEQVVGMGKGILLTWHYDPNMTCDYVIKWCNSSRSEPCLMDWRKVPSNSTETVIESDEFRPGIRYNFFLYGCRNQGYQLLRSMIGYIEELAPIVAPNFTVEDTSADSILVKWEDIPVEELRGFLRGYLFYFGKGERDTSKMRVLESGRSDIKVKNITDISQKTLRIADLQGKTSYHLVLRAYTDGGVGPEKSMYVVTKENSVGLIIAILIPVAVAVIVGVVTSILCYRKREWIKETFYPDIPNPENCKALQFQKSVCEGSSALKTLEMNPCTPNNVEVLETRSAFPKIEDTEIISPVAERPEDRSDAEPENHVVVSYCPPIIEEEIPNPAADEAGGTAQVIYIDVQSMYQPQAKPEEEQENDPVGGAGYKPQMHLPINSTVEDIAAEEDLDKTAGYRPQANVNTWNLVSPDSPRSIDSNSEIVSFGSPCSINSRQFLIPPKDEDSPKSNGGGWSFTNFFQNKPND
Structure (SMILES),IC50 [1] [µM],IC50 [2] [µM],inhibition (PANC-1),inhibition [3],inhibition [4],Kd [5] [µM],inhibition [6],inhibition [7]
O=C(c1ccc(OCCN2CCCCC2)cc1)c1c(-c2ccc(O)cc2)sc2cc(O)ccc12 [RALOXIFENE],26.3,43.2,inactive,inactive,Active,,,
CCCCC1=C(C)C(=O)[C@](C)(CN2c3ccccc3[C@]3(O)CCOC23)C1=O (stereo partly drawn) [MADINDOLINE A],,> 250,,,,288,,
Cc1c(-c2ccc(O)cc2)n(Cc2ccc(OCCN3CCCCCC3)cc2)c2ccc(O)cc12 [BAZEDOXIFENE],9.7,24.9,inactive,inactive,,,Active,Active
